Assays:
[1] = Dissociation constant, pKa of compound by potentiometric fast UV-metric titration method; format: physicochemical
[2] = Metabolic stability in human Hepatocyte assessed as intrinsic clearance at 1 uM incubated for 90 mins by UPLC-MS/MS analysis; format: ADME, tissue-based; conditions: hepatocytes
Summary of the method: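 Human hepatocytes were incubated with compound to capture phase 2 and other metabolism.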

[3] = Lipophilicity, logD of compound at pH 7.4 by RP-HPLC analysis; format: physicochemical; conditions: buffer
[4] = Metabolic stability in human skin S9 cells assessed as half life at 0.5 uM incubated for 180 mins by UPLC-MS/MS analysis; format: ADME, subcellular, Zone of skin; conditions: s9, 3 h
Summary of the method: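 Skin S9 fraction was incubated with compound in the presence of enzymatic cofactors. Stability was followed over 180 min, n = 1.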

[5] = Stability of compound in DMSO assessed as decrease in purity incubated for 24 hrs; format: physicochemical
Summary of the method: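 Compound was held in DMSO solution and its stability judged after 24 h. Single determination, n = 1.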

Q: With `CCC/N=C1\S/C(=C\c2ccc(O)c(C(F)(F)F)c2)C(=O)N1c1ccccc1C` as the compound, how does the pKa [1] read?
A: The pKa was 6.6.

Q: And the CLH [2]?
A: Its CLH is 4.2 mL/min/g.

Q: And the logD [3]?
A: Its logD is 3.8.

Q: With `CCC/N=C1\S/C(=C\c2ccc(OC(=O)CCO)c(C)c2)C(=O)N1c1ccccc1C` as the compound, how does the t1/2 [4] read?
A: The t1/2 was 8.2 min.

Q: Which results are given for `CCC/N=C1\S/C(=C\c2ccc(O)c(C)c2)C(=O)N1c1ccccc1C`?
A: pKa [1]: 8.5; CLH [2]: 31 mL/min/g; logD [3]: 3.8

Q: Which logD [3] does the source give for `CCC/N=C1\S/C(=C\c2ccc(O)c(Cl)c2)C(=O)N1C1CCN(C)C(=O)C1` (racemic) here?
A: Its logD is 0.6.

Q: For `CCC/N=C1\S/C(=C\c2ccc(OC(=O)C(C)C)c(C)c2)C(=O)N1c1ccccc1C`, which t1/2 [4] is on record?
A: The t1/2 was 21 min.

Q: With `Cc1ccccc1N1C(=O)/C(=C/c2ccc(O)c(Cl)c2)S/C1=N\CCCF` as the compound, how does the logD [3] read?
A: Its logD is 3.4.

Q: With `COCC/N=C1\S/C(=C\c2ccc(O)c(Cl)c2)C(=O)N1c1ccccc1C` as the compound, how does the logD [3] read?
A: Its logD is 2.9.

Q: Which t1/2 [4] does the source give for `CCC/N=C1\S/C(=C\c2ccc(OC(C)=O)c(C(F)(F)F)c2)C(=O)N1c1ccccc1C` here?
A: Its t1/2 is 8.3 min.

Q: Which logD [3] does the source give for `CCC/N=C1\S/C(=C\c2ccc(O)c(Cl)c2)C(=O)N1c1ccccc1OC` here?
A: Its logD is 3.3.

Q: Which logD [3] does the source give for `CCC/N=C1\S/C(=C\c2ccc(O)c(Cl)c2)C(=O)N1C1CC1` here?
A: Its logD is 3.4.

Q: With `Cc1ccccc1N1C(=O)/C(=C/c2ccc(O)c(Cl)c2)S/C1=N\CCO` as the compound, how does the logD [3] read?
A: The logD was 1.9.

Q: Which t1/2 [4] does the source give for `CCC/N=C1\S/C(=C\c2ccc(OC(C)=O)c(C)c2)C(=O)N1c1ccccc1C` here?
A: The t1/2 was 7.3 min.

Q: Which Stabilty [5] does the source give for `CCC/N=C1\S/C(=C\c2ccc(OC(=O)COC)c(C)c2)C(=O)N1c1ccccc1C` here?
A: Its Stabilty is “Unstable”.

Q: Which logD [3] does the source give for `CCC/N=C1\S/C(=C\c2ccc(O)c(Cl)c2)C(=O)N1C1CCS(=O)(=O)CC1` here?
A: The logD was 2.6.

Q: Which logD [3] does the source give for `Cc1ccccc1N1C(=O)/C(=C/c2ccc(O)c(Cl)c2)S/C1=N\C1COC1` here?
A: Its logD is 2.6.

Q: With `CCC/N=C1\S/C(=C\c2ccc(OC(=O)CCOC)c(C)c2)C(=O)N1c1ccccc1C` as the compound, how does the t1/2 [4] read?
A: The t1/2 was 4.8 min.

Q: Which pKa [1] does the source give for `CCC/N=C1\S/C(=C\c2ccc(O)c(C(C)C)c2)C(=O)N1c1ccccc1C` here?
A: The pKa was 8.6.

Q: And the CLH [2]?
A: The CLH was 12 mL/min/g.

Q: And the logD [3]?
A: The logD was 4.3.

Q: Which t1/2 [4] does the source give for `CCC/N=C1\S/C(=C\c2ccc(OC(=O)C(C)(C)C)c(C)c2)C(=O)N1c1ccccc1C` here?
A: Its t1/2 is over 180 min.

Q: For `CCC/N=C1\S/C(=C\c2ccc(OC(C)=O)c(Br)c2)C(=O)N1c1ccccc1C`, which t1/2 [4] is on record?
A: The t1/2 was 8.8 min.

Q: For `CCC/N=C1\S/C(=C\c2ccc(OC[C@H](O)CO)c(Cl)c2)C(=O)N1c1ccccc1C` [PONESIMOD], which t1/2 [4] is on record?
A: The t1/2 was over 180 min.

Q: For `CCC/N=C1\S/C(=C\c2ccc(O)c(Cl)c2)C(=O)N1c1ccccc1O`, which logD [3] is on record?
A: Its logD is 2.7.

Q: Which logD [3] does the source give for `CCC/N=C1\S/C(=C\c2ccc(O)c(Cl)c2)C(=O)N1C1CCOCC1` here?
A: Its logD is 3.7.

Q: For `CCC/N=C1\S/C(=C\c2ccc(OC(=O)CN(C)C)c(C)c2)C(=O)N1c1ccccc1C`, which Stabilty [5] is on record?
A: Its Stabilty is “Unstable”.

Q: Which pKa [1] does the source give for `CCC/N=C1\S/C(=C\c2ccc(O)cn2)C(=O)N1c1ccccc1C` here?
A: The pKa was 7.1.

Q: And the CLH [2]?
A: The CLH was 7.9 mL/min/g.

Q: What about the logD [3] of the same compound?
A: Its logD is 3.

Q: With `CCC/N=C1\S/C(=C\c2ccc(O)c(Cl)c2)C(=O)N1C(C)C` as the compound, how does the logD [3] read?
A: Its logD is over 4.3.

Q: For `CCC/N=C1\S/C(=C\c2ccc(O)c(Cl)c2)C(=O)N1c1ccccc1C`, which pKa [1] is on record?
A: The pKa was 6.8.

Q: What about the CLH [2] of the same compound?
A: Its CLH is 8.4 mL/min/g.

Q: What about the logD [3] of the same compound?
A: Its logD is 3.8.

Q: For `CCC/N=C1\S/C(=C\c2ccc(O)cc2)C(=O)N1c1ccccc1C`, which pKa [1] is on record?
A: The pKa was 8.3.

Q: And the CLH [2]?
A: Its CLH is 1.7 mL/min/g.

Q: And the logD [3]?
A: The logD was 3.5.

Q: Which pKa [1] does the source give for `CCC/N=C1\S/C(=C\c2ccc(O)c(Br)c2)C(=O)N1c1ccccc1C` here?
A: Its pKa is 6.4.

Q: What about the CLH [2] of the same compound?
A: The CLH was 6 mL/min/g.

Q: And the logD [3]?
A: The logD was 3.9.

Reference: ChEMBL document CHEMBL4699442, “Discovery of Soft-Drug Topical Tool Modulators of Sphingosine-1-phosphate Receptor 1 (S1PR1)” (ACS Med Chem Lett, 2019)
